ChEMBL document CHEMBL1921733, “III. Identification of novel CXCR3 chemokine receptor antagonists with a pyrazinyl-piperazinyl-piperidine scaffold” (Bioorg Med Chem Lett, 2011)

Key:
[1] = AUC in rat at 10 mg/kg, po after 6 hrs; details: in vivo
[2] = target: T1, C-X-C chemokine receptor type 3 (Homo sapiens, UniProt P49682); experiment: Displacement of [125I]CXCL10 from human CXCR3 expressed in mouse BA/F3 cells; type: cell-based, BaF3
T1 sequence (P49682 whole entry): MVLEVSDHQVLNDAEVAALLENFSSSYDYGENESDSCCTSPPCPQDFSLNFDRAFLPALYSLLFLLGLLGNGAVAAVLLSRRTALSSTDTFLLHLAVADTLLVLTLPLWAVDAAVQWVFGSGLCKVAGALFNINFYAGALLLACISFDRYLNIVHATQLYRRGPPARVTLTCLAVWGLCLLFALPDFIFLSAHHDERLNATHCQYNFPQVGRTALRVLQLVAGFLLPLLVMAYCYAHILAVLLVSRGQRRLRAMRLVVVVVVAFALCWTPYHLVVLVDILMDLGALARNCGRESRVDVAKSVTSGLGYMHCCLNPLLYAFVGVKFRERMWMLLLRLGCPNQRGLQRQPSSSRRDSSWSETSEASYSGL
Summary of the method: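 Radioligand displacement of 125I-labelled human CXCL10 from recombinant Ba/F3 cells expressing human CXCR3.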

hERG (KCNH2) = hERG (KCNH2) (Homo sapiens, UniProt Q12809); experiment: Inhibition of human ERG at 10 uM by rubidium efflux assay
Sequence of hERG (KCNH2) (Q12809 whole entry): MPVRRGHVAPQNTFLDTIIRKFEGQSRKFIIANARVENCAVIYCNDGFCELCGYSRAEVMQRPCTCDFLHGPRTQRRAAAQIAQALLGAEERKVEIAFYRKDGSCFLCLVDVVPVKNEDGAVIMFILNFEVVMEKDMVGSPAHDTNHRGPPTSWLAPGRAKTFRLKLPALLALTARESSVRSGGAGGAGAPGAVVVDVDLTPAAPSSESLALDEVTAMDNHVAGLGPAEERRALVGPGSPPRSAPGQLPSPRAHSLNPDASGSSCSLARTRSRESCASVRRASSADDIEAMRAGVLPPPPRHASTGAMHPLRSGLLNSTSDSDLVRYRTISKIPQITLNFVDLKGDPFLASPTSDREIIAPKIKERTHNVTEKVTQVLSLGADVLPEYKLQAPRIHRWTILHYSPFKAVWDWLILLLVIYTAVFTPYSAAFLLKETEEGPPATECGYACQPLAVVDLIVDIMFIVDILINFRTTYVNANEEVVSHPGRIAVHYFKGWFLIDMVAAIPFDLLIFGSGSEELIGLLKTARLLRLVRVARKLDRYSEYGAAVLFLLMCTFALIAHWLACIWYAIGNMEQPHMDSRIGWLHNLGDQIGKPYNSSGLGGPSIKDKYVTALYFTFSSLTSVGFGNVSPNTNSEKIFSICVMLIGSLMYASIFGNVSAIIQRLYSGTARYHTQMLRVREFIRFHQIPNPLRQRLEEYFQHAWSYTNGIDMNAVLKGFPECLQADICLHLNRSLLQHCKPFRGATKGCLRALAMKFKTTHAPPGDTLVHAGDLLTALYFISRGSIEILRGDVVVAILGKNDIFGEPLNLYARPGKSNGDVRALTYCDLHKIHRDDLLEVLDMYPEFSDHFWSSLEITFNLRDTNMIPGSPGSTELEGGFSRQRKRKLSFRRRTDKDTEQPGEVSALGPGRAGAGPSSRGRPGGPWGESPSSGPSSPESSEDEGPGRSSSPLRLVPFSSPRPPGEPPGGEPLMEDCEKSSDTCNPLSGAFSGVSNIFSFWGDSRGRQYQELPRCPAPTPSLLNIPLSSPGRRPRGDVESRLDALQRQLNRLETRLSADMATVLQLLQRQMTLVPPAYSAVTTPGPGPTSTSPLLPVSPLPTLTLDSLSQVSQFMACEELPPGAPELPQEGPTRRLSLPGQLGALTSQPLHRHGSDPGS
Summary of the method: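 hERG K+ channel block measured by rubidium efflux with test compound at 10 μM, reported as % inhibition.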

SMILES | AUC at 6 h [1] | IC50 [2] | inhibition at 10 µM (hERG (KCNH2))
CC[C@H]1CN(c2nc(N)c(C(N)=O)nc2Cl)CCN1C1CCN(Cc2ccc(Cl)cc2)CC1 | 5.1 µM·h | – | –
CC[C@H]1CN(c2nc(N)c(C(N)=O)nc2Cl)CCN1C1CCN(Cc2ccc(OC(F)(F)F)cc2)CC1 | – | 3.7 nM | –
CC[C@H]1CN(c2nc(N)c(C(N)=O)nc2Cl)CCN1C1CCN(Cc2ccc(C#N)cc2)CC1 | – | 8.5 nM | –
CC[C@H]1CN(c2nc(N)c(C(N)=O)nc2Cl)CCN1C1CCN(C(CO)c2ccc(Cl)cc2)CC1 (some centres undefined) | – | 1.9 nM | –
CC[C@H]1CN(c2nc(N)c(C(N)=O)nc2Cl)CCN1C1CCN(C(=O)c2ccc(Cl)cc2)CC1 | – | 76 nM | –
CC[C@H]1CN(c2nc(N)c(C(=O)NC)nc2Cl)CCN1C1CCN(Cc2ccc(Cl)cc2)CC1 | – | 0.3 nM | –
CC[C@H]1CN(c2nc(N)c(C(=O)NCC(F)(F)F)nc2Cl)CCN1C1CCN(Cc2ccc(Cl)cc2)CC1 | – | 0.8 nM | –
CC[C@H]1CN(c2nc(N)c(C(=O)NCCO)nc2Cl)CCN1C1CCN(Cc2ccc(Cl)cc2)CC1 | – | 0.4 nM | –
CC[C@H]1CN(c2nc(N)c(C(=O)NCC(C)O)nc2Cl)CCN1C1CCN(Cc2ccc(Cl)cc2)CC1 (some centres undefined) | – | 0.3 nM | –
CC[C@H]1CN(c2nc(N)c(C(=O)NCC(C)(C)O)nc2Cl)CCN1C1CCN(Cc2ccc(Cl)cc2)CC1 | – | 8.4 nM | –
CC[C@H]1CN(c2nc(N)c(C(=O)NCCNS(=O)(=O)C(F)(F)F)nc2Cl)CCN1C1CCN(Cc2ccc(Cl)cc2)CC1 | – | 0.9 nM | –
CC[C@H]1CN(c2nc(N)c(C(=O)NCCNS(N)(=O)=O)nc2Cl)CCN1C1CCN(Cc2ccc(Cl)cc2)CC1 | – | 1.9 nM | –
CC[C@H]1CN(c2nc(N)c(C(=O)NCCS(C)(=O)=O)nc2Cl)CCN1C1CCN(Cc2ccc(Cl)cc2)CC1 | – | 6.4 nM | –
CC[C@H]1CN(c2nc(N)c(C(=O)N[C@@H]3CCOC3=O)nc2Cl)CCN1C1CCN(Cc2ccc(Cl)cc2)CC1 | – | 1.5 nM | –
CC[C@H]1CN(c2nc(N)c(C(=O)NCCNS(N)(=O)=O)nc2Cl)CCN1C1CCN(Cc2ccc(F)c(F)c2)CC1 | – | 9 nM | 4%
CC[C@H]1CN(c2nc(N)c(C(=O)NCCNS(C)(=O)=O)nc2Cl)CCN1C1CCN(Cc2ccc(Cl)cc2)CC1 | – | 4.4 nM | 39%
CC[C@H]1CN(c2nc(N)c(C(N)=O)nc2Cl)CCN1C1CCN(Cc2ccc(Cl)cc2[C@H](O)C(N)=O)CC1 | – | 4.1 nM | 14%
CC[C@H]1CN(c2nc(N)c(C(=O)NCCO)nc2Cl)CCN1C1CCN(C(=O)c2ccc(Cl)nc2N)CC1 | 5.9 µM·h | 3.4 nM | 17%
CC[C@H]1CN(c2ncc(C(N)=O)nc2Cl)CCN1C1CCN(C(=O)c2ccc(Cl)nc2N)CC1 | – | 2.5 nM | 7%
CC[C@H]1CN(c2ncc(C(=O)NC(C)(C)C)nc2Cl)CCN1C1CCN(C(=O)c2ccc(Cl)nc2N)CC1 | – | 1.5 nM | 13%

SMILES | AUC at 6 h [1] | IC50 [2] | inhibition at 10 µM (hERG (KCNH2))
CC[C@H]1CN(c2ncc(C(=O)NC3CC3)nc2Cl)CCN1C1CCN(C(=O)c2ccc(Cl)nc2N)CC1 | – | 1.2 nM | 19%
CC[C@H]1CN(c2ncc(C(=O)NC(C)C)nc2Cl)CCN1C1CCN(C(=O)c2ccc(Cl)nc2N)CC1 | – | 0.9 nM | 56%
CC[C@H]1CN(c2ncc(C(=O)NCCO)nc2Cl)CCN1C1CCN(C(=O)c2ccc(Cl)nc2N)CC1 | – | 2.9 nM | 11%
CC[C@H]1CN(c2ncc(C(=O)NC[C@@H](C)O)nc2Cl)CCN1C1CCN(C(=O)c2ccc(Cl)nc2N)CC1 | – | 2.9 nM | 17%
CC[C@H]1CN(c2ncc(C(N)=O)nc2C(F)(F)F)CCN1C1CCN(C(=O)c2ccc(Cl)nc2N)CC1 | 15.3 µM·h | 1.9 nM | 0%
CC[C@H]1CN(c2ncc(C(=O)NC)nc2C(F)(F)F)CCN1C1CCN(C(=O)c2ccc(Cl)nc2N)CC1 | 6.4 µM·h | 1.5 nM | 0%
CC[C@H]1CN(c2ncc(C(=O)NC3CC3)nc2C(F)(F)F)CCN1C1CCN(C(=O)c2ccc(Cl)nc2N)CC1 | 3.6 µM·h | 1.8 nM | 53%
CC[C@H]1CN(c2ncc(C(N)=O)nc2C)CCN1C1CCN(C(=O)c2ccc(Cl)nc2N)CC1 | 30.2 µM·h | 4 nM | 0%
CC[C@H]1CN(c2ncc(C(=O)NC)nc2C)CCN1C1CCN(C(=O)c2ccc(Cl)nc2N)CC1 | 12.1 µM·h | 2.4 nM | 5%
CC[C@H]1CN(c2ncc(C(=O)NC3CC3)nc2C)CCN1C1CCN(C(=O)c2ccc(Cl)nc2N)CC1 | 22 µM·h | 1.9 nM | 16%
CC[C@H]1CN(c2ncc(C(N)=O)nc2C)CCN1C1CCN(C(=O)c2ccc(Cl)cc2)CC1 | – | 18 nM | 6%
CC[C@H]1CN(c2ncc(C(=O)NC)nc2C)CCN1C1CCN(C(=O)c2ccc(Cl)cc2)CC1 | – | 3.6 nM | 41%
CCNC(=O)c1cnc(N2CCN(C3CCN(C(=O)c4ccc(Cl)cc4)CC3)[C@@H](CC)C2)c(C)n1 | 2.9 µM·h | 2 nM | 44%
CC[C@H]1CN(c2ncc(C(=O)NC3CC3)nc2C)CCN1C1CCN(C(=O)c2ccc(Cl)cc2)CC1 | 8.4 µM·h | 1.1 nM | 74%
CC[C@H]1CN(c2ncc(C(N)=O)nc2C)[C@H](C)CN1C1CCN(C(=O)c2ccc(Cl)cc2)CC1 | – | 5.4 nM | 9%
CC[C@@H]1CN(C2CCN(C(=O)c3ccc(Cl)cc3)CC2)[C@@H](CC)CN1c1ncc(C(N)=O)nc1C | – | 235 nM | 13%
CC[C@H]1CN(c2ncc(C(N)=O)nc2C)[C@@H](C)CN1C1CCN(C(=O)c2ccc(Cl)cc2)CC1 | – | > 1000 nM | –
CC[C@H]1CN(c2ncc(C(=O)NC)nc2C)[C@H](C)CN1C1CCN(C(=O)c2ccc(Cl)cc2)CC1 | – | 4.2 nM | 30%
CC[C@H]1CN(c2ncc(C(=O)NC3CC3)nc2C)[C@H](C)CN1C1CCN(C(=O)c2ccc(Cl)cc2)CC1 | 9.8 µM·h | 1.3 nM | 7%
CCNC(=O)c1cnc(N2CCN(C3CCN(Cc4ccc(Cl)cc4)CC3)[C@@H](CC)C2)c(Cl)c1 | 0.4 µM·h | – | –
